In the library only some 5% were active in any assay of this set; here they are far more common.
Beta cell apopt = inhibitors of cytokine-induced beta cell apoptosis, primary screen, luminescence; protection from apoptosis, % (no concentration beside the values); 300,000 tested, 0.8% active; INS-1E cytokine-induced death, ATP luminescence, 48 h; percent of positive-control rescue, neutral wells zero;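 active = Every replicate reaches about 75%, or at least half do and their mean reaches it too, limit read from the data; inconclusive = At least half of replicates reach the limit but their mean does not; inactive = Under half of replicates reach the limit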;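 also: higher means more ATP so stronger rescue from cytokine killing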
CHOP UPR activ = activators of apoptotic CHOP UPR arm, primary screen, cell-based, CHO-CHOP luciferase reporter, luminescence, uHTS | UPR activation; percent of tunicamycin response over DMSO baseline | activation, % at 10 µM | 330,000 tested, 0.34% active | AID 449763, 2010;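 active = at 10 µM dose, activation of 40% or more, normalized to positive control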
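System: CHO CHOP reporter cells. Amount: 500 cells per well. Buffer or medium: F12 medium, 10% FBS. Compound dosing: one dose, 10 µM in 0.5% DMSO. Incubation: 6 h compound exposure at 37 °C after overnight seeding. Technique: Steady-Glo luciferase luminescence. Benchmarks: tunicamycin and DMSO controls.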
XBP1 UPR activ = activators of adaptive XBP1 UPR arm, primary screen, cell-based, CHO-XBP1 luciferase reporter, luminescence, uHTS | activation, % at 20 µM | 330,000 tested, 0.33% active | AID 463104, 2010 | IRE1-XBP1 UPR activation; percent of tunicamycin response, DMSO as zero;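 active = versus positive control, 20 µM dose yields 30% or more activation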
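Material: CHO-XBP1 cells stably carrying IRE1-XBP1-driven luciferase reporter | Medium: F12 with 10% serum | Compound dosing: 20 µM single concentration, DMSO 1% | Incubation: Overnight seeding at 37 °C, 6 h compound treatment at 37 °C | Detection: Steady-Glo luminescence read | Read-out basis: % activation of reporter signal versus tunicamycin and DMSO controls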
Mdm2 MdmX PPI = inhibitors of human Mdm2-MdmX association, primary screen, cell-based, luminescence, split luciferase, SaOS-2, uHTS; Protein Mdm4 (Homo sapiens) + E3 ubiquitin-protein ligase Mdm2 (Homo sapiens), …; 330,000 tested, 3% active; inhibition, % at 8 µM; SaOS-2 split-luciferase Mdm2/MdmX complementation;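 active = inhibition of at least 50% at 8 µM in the primary screen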
Target sequence (O15151 whole entry, looked up): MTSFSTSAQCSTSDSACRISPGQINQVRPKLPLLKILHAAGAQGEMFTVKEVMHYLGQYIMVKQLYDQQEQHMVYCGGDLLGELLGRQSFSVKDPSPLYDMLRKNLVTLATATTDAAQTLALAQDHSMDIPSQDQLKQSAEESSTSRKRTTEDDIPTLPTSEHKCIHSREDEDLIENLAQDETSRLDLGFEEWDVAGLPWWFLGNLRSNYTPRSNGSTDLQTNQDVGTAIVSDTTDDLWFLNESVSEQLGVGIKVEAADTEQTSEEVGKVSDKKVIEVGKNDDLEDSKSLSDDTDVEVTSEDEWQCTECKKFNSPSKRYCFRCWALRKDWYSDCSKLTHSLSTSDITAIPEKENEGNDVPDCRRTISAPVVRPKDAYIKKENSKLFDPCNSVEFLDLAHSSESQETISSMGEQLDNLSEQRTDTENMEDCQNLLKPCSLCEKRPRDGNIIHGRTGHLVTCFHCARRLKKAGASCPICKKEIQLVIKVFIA
Target sequence (Q00987 whole entry, looked up): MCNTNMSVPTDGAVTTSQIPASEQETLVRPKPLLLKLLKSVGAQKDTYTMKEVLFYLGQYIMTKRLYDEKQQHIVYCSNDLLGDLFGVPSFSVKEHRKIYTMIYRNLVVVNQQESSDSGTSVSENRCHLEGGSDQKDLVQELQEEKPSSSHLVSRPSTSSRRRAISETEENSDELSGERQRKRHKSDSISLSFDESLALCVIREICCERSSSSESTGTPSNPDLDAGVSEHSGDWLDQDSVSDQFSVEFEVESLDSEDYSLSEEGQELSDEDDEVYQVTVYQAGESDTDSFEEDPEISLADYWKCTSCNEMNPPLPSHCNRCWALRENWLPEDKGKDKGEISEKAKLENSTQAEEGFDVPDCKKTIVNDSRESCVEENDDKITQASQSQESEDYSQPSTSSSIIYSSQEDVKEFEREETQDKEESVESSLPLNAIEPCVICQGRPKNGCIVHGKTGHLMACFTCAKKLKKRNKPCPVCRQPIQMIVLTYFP
T cruzi repl = inhibitors of intracellular T. cruzi growth, primary screen, luminescence, NIH3T3 host cells; 300,000 tested, 1.4% active; inhibition, % (no concentration beside the values); AID 1885, 2009; T. cruzi beta-gal in NIH3T3, 90 h;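 active = mean inhibition across valid replicates above about 55%, limit read from the data; inconclusive = mean below that limit but half or more replicates reach it; inactive = mean below it, under half of replicates reach it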;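 also: signal also drops with host cell toxicity which is not excluded here; higher percent means less beta-gal luminescence so fewer parasites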
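Read-out: Parasite load inhibition, % | Test system: Mouse NIH/3T3 fibroblasts infected with β-gal-expressing T. cruzi Tulahuen C4 | Amount: 5,000 cells/well | Medium: DMEM, 2% fetal bovine serum | Signal: GalScreen β-gal luminescence, detergent lysis, 60 min | Timing: 3 h attach, ≥90 h co-culture | Also added: Tulahuen C4 trypomastigotes, 5000/well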
CSC inhib = cancer stem cell viability inhibitors, primary screen, luminescence; 300,000 tested, 1.1% active; cancer stem cell-like cells viability; inhibition, % at 7.5 µM; in the data active = inhibition above about 75%; inconclusive = no clear call, values can overlap the other calls; tested in HMLE shEcad cells
Mdm2 MdmX conf = Mdm2-MdmX complex disruptors, retested hits, confirmation, luminescence, single concentration. shares compounds with Mdm2 MdmX PPI. Mdm2-MdmX binding, luminescent assay. inhibition, % at 8 µM. 10,000 tested, 55% active. AID 489028, 2010; in the data active = inhibition above about 40%
Full FLuc ctr = full-length luciferase signal inhibition, confirmation, counter-screen for Mdm2/MdmX interaction inhibitor project, cell-based, single concentration, SaOS-2; shares compounds with Mdm2 MdmX PPI; AID 504607, 2011; inhibition, % at 8 µM; 6,200 tested, 77% active; SaOS-2 full-length luciferase counterscreen, luminescence;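 active = mean inhibition at 8 µM reaching about 37%, which flags the compound as non-specific, limit read from the data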;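 also: p53-null SaOS-2 cells with luciferase driven by a doxycycline-inducible promoter; compound on cells about two nights before reading with doxycycline added after day one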
Of the large screens only hits and unclear results are named; the others gave an inactive call (follow-up assays come after a bar, where shown).

CCOC(=O)c1ccc(NC(=O)CCS(=O)(=O)Cc2ccccc2)cc1	none
Cc1[nH]c(=O)nc(SCc2cccc(Cl)c2)c1C#N	none
CN1CCc2c(n(CC(O)CNCc3ccccc3)c3ccccc23)C1=O (stereo not drawn)	none
N#CC1=C(N)NC(SCc2ccccc2)=C(C#N)C12CCCCC2	Mdm2 MdmX PPI 64.5 | Mdm2 MdmX conf 60.5 | Full FLuc ctr 72.5
CCN(CC)CCn1nc2c3c(cccc3c1=O)-c1ccccc1-2	Beta cell apopt 112.9, Mdm2 MdmX PPI 82.8, T cruzi repl 57.9, CSC inhib 105.2 | Mdm2 MdmX conf 82.6 | Full FLuc ctr inactive
C/C(=N\NC(=O)c1nnn(-c2nonc2N)c1CSc1ccc(C)cc1)c1ccco1	Mdm2 MdmX PPI 62.1 | Mdm2 MdmX conf inactive
CCC(=O)N1c2ccc(S(=O)(=O)N3CCN(CC)CC3)cc2CC1C (stereo not drawn)	none
Cc1cc(OCC(=O)Nc2ccccn2)c2c(C)c(C)c(=O)oc2c1	Mdm2 MdmX PPI 52.4 | Mdm2 MdmX conf inactive
COc1cccc(-c2sc3cc(OC)c(OC)cc3c2-c2ccc(OCCN3CCCCC3)cc2)c1	Mdm2 MdmX PPI 78 (no result: Beta cell apopt, T cruzi repl, CSC inhib) | Mdm2 MdmX conf inactive
O=C1NC[C@H](c2ccccc2)OC(=O)[C@@H](Cc2ccc(F)cc2)C/C=C\C[C@H]1CC(=O)N(CCO)Cc1ccccc1	Mdm2 MdmX PPI 85 (no result: T cruzi repl) | Mdm2 MdmX conf 79 | Full FLuc ctr 51
COc1cccc(-c2sc3ccc(OC)cc3c2-c2ccc(OCCN3CCCC3)cc2)c1	Mdm2 MdmX PPI 69 (no result: Beta cell apopt, T cruzi repl, CSC inhib) | Mdm2 MdmX conf inactive | Full FLuc ctr inactive
CCOc1cccc2sc(N(CCCN(C)C)C(=O)c3ccc(C(=O)c4ccccc4)cc3)nc12	Mdm2 MdmX PPI 51.4 | Mdm2 MdmX conf inactive
O=C(NC1c2ccccc2-c2ccccc21)N1CCOCC1	Mdm2 MdmX PPI 50 | Mdm2 MdmX conf inactive
CC(C)(C)N(Cc1cc2ccccc2[nH]c1=O)C(=O)C1CCCCC1	Mdm2 MdmX PPI 62.2 | Mdm2 MdmX conf 64.4 | Full FLuc ctr 89.2
COC(=O)c1ccc(NC(=O)CNC(=O)c2sc3ccccc3c2Cl)cc1	Mdm2 MdmX PPI 94 (no result: T cruzi repl, CSC inhib) | Mdm2 MdmX conf 49 | Full FLuc ctr 93
Cc1ccc(/C=C/c2nc3ccccc3s2)s1	none
CCCn1c(C)nnc1SCC(=O)NC1CCCCC1	none (no result: Beta cell apopt)
O=C(CCN1CCN(c2ccccc2)CC1)N/N=C/c1ccccc1OC(F)F	none
CCN1C(=O)[C@H]2[C@@H](c3ccc(-c4ccc(Cl)c(Cl)c4)c(OC)c3)N[C@@](Cc3ccccc3)(C(=O)OC)[C@H]2C1=O	Mdm2 MdmX PPI 62 | Mdm2 MdmX conf 47 | Full FLuc ctr 46
CCc1ccc(Nc2n[n+](C)c(-c3ccncc3)s2)cc1	none
CSc1nc(NC(C)=O)nc(C)c1Cl	none (no result: Beta cell apopt, CHOP UPR activ, XBP1 UPR activ, Mdm2 MdmX PPI, CSC inhib)
CCc1cc2c(CN3CCN(CCO)CC3)cc(=O)oc2cc1O	none (no result: Beta cell apopt)
COCCCNC(=O)C1CCC(CNS(=O)(=O)c2ccc(C)cc2)CC1 (stereo not drawn)	none
CCN1CCN(c2cc(C)c3cc(NC(=O)c4cccc(OC)c4)ccc3n2)CC1	none
CN1CCN(C(=O)C23CCC(C)(c4nc5ccccc5nc42)C3(C)C)CC1 (stereo not drawn)	none (no result: Beta cell apopt)
Cc1ccc2nc(/C(C#N)=C\c3ccc(Oc4ccc(C(F)(F)F)cc4[N+](=O)[O-])cc3)[nH]c2c1	Mdm2 MdmX PPI 60.7 | Mdm2 MdmX conf 43.9 | Full FLuc ctr 75.2
CC(C)N(C(=O)[C@H]1C[C@H](CC(=O)NCCCN(C)C)C(=O)N2CCc3c([nH]c4cc(-c5ccco5)ccc34)[C@]12C)C(C)C	Mdm2 MdmX PPI 63 (no result: Beta cell apopt, T cruzi repl, CSC inhib) | Mdm2 MdmX conf inactive
COc1ccc([N+](=O)[O-])cc1NC(=O)C(C)Sc1nc(C)c(C)c(C)n1 (stereo not drawn)	none
COc1ccc(CN2CCN(CC3CC3)CC2CCO)c(C)c1C (stereo not drawn)	none
Cc1ccccc1NCc1ccc(O)c2ncccc12	Mdm2 MdmX PPI 83.9 (no result: Beta cell apopt) | Mdm2 MdmX conf 76.0 | Full FLuc ctr 41.3
CCc1ccc(NC(=S)/N=C(\N)Nc2nc(C)c3cc(CC)ccc3n2)cc1	Mdm2 MdmX PPI 63.3 | Mdm2 MdmX conf 59.9 | Full FLuc ctr 59.5
CC(=O)Nc1ccc(S(=O)(=O)N2CCN(c3cc4c(cc3[N+](=O)[O-])n(C)c(=O)n4C)CC2)cc1	none (no result: CSC inhib)
COc1ccc(/C=N/OC/C(O)=C(\C#N)c2nc3ccccc3[nH]2)cc1OC	Mdm2 MdmX PPI 73 | Mdm2 MdmX conf inactive
CCOc1ccc(N(CC(=O)Nc2ccccc2C)S(=O)(=O)c2c(C)noc2C)cc1	Mdm2 MdmX PPI 55.6 (no result: Beta cell apopt) | Mdm2 MdmX conf 57.4 | Full FLuc ctr 57.4
O=[N+]([O-])c1cc(S(=O)(=O)Nc2cccc(Cl)c2)ccc1N/N=C/c1ccc(N2CCOCC2)cc1	Mdm2 MdmX PPI 84.1 | Mdm2 MdmX conf inactive
CCN1CCN(CCCN(Cc2ccco2)C(=S)Nc2ccc(Cl)cc2)CC1	none
COc1ccccc1NC(=O)C(=O)N1N=C(C(C)C)CC1(O)C(F)(F)F (stereo not drawn)	none
O=C(COC(=O)c1cc(S(=O)(=O)N2CCCC2)ccc1O)NCCc1ccccc1	none (no result: T cruzi repl, CSC inhib)
NC(=S)N=Nc1c(O)n(Cc2ccccc2)c2ccccc12	none
CCCCCNCc1ccc(OCc2ccc(Cl)nc2)c(OC)c1	none
COc1ccc(/C=C2/SC(=S)N(CCCC(=O)Nc3cccc(O)c3)C2=O)cc1	Mdm2 MdmX PPI 83 (no result: CSC inhib) | Mdm2 MdmX conf 43 | Full FLuc ctr inactive
COC(=O)c1cc(S(=O)(=O)NCC2CCN(CCc3cccs3)CC2)cn1C	none

Compound activity from PubChem.
